Laboratory results as given in publication PMC3770188 (ACS medicinal chemistry letters, 2013).
Where two headings read alike, the source gives them in different places.

Experiments:
spermatogenesis in mice [1] = settings: oral, low levels; cited from earlier work
RARγ = molecular target: T1, RARγ (Homo sapiens, UniProt P13631); experiment: Transactivation competition assay; assay type: cell-based; settings: HeLa cells, 10^−7M ATRA, increasing concentrations of retinoid, 24 hours
T1 sequence (P13631 1-454): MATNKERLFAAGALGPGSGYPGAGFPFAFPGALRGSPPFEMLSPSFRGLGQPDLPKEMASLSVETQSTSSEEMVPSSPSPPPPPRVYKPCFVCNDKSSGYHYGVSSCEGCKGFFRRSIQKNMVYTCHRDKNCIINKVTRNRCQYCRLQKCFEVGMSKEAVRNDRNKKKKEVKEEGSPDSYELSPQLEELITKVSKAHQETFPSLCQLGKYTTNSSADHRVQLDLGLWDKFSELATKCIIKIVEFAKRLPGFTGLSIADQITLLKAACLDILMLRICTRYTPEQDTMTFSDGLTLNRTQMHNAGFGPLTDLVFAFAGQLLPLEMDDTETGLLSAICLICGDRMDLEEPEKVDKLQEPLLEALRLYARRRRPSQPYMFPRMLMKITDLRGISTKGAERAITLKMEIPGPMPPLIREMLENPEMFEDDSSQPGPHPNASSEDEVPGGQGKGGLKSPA
Summary of the method: (§1)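 HeLa cells were cotransfected with receptor/CAT reporter constructs plus a constant β-galactosidase plasmid as internal control. Cells were incubated with submaximal ATRA (10–7 M) plus increasing concentrations of test compound, and CAT expression was measured after 24 h. Dilution medium without retinoid served as vehicle control and ATRA as positive control.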

RARs [2] = experiment: Transactivation assay; assay type: cell-based; settings: concomitantly transfected RARs
RARβ = molecular target: T2, RARβ (Homo sapiens, UniProt P10826); experiment: Transactivation competition assay; assay type: cell-based; settings: HeLa cells, 10^−7M ATRA, increasing concentrations of retinoid, 24 hours
T2 sequence (P10826 1-455): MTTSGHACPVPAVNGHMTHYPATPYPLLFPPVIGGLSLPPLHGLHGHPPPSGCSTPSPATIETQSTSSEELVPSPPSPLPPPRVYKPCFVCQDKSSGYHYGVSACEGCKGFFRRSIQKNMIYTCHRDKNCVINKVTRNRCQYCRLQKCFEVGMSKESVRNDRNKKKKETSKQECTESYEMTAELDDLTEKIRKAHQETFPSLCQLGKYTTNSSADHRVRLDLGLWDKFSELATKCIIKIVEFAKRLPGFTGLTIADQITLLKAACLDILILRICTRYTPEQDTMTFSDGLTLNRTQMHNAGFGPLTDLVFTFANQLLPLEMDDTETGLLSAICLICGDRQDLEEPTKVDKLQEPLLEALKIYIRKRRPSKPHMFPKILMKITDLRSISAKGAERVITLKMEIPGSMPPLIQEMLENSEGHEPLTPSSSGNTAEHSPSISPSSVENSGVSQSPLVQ
Summary of the method: as §1

spermatogenesis in mice [3] = experiment: Oral administration, effect on spermatogenesis in mice; assay type: in vivo, CD1 mice; settings: for Morphology of caudal epididymides: oral 10 mg/kg for 7 days; for Morphology of caudal epididymides / Epididymal sperm motility: 1-month post-treatment; for Testicular weight compared with control: oral 2 and 10 mg/kg for 7 days, mean±SD of five mice; for Effect on spermatogenesis (testis morphology): oral 2.0 and 10 mg/kg for 7 days, one-month after dosing; for Epididymal sperm motility: oral, 7 days
Summary of the method: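 Male CD1 mice received test compound by oral gavage daily at 2 or 10 mg/kg for 7 days; controls got vehicle alone for 7 days. Body weight was monitored throughout. One month post-treatment, testes were collected and weighed (mean ± SD, five mice per regimen; […] Student's t-test vs age-matched controls). Testes and epididymides were sectioned for histology with tubule staging.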

RARs [4] = settings: concomitantly transfected RARs; cited from earlier work
spermatogenesis in mice [5] = experiment: IV and IP administration, effect on spermatogenesis in mice; assay type: in vivo, CD1 mice
Summary of the method: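 Male CD1 mice dosed daily with test compound at 10 mg/kg by IV (for 3, 6 or 7 days; n = 2 for 6 and 7 days) or IP (7 days), against vehicle-only controls. Testes taken […] were sectioned and examined histologically for spermatid alignment and release in tubules. Reversibility was assessed by testis histology 4 weeks post-treatment.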

SMILES	Effect on spermatogenesis in mice (spermatogenesis in mice [1])	Side-effects in mice (spermatogenesis in mice [1])	Competition of ATRA-induced CAT expression, RARγ (RARγ)	Induction of RARE-CAT reporter expression by compound alone (RARs [2])	Competition of ATRA-induced CAT expression, RARβ (RARβ)	Morphology of caudal epididymides (spermatogenesis in mice [3])	Testicular weight compared with control (spermatogenesis in mice [3])	Effect on spermatogenesis (testis morphology) (spermatogenesis in mice [3])	Epididymal sperm motility (spermatogenesis in mice [3])	Induction of RARE-CAT reporter expression by compound alone (RARs [4])	Effect on spermatid alignment and sperm release (spermatogenesis in mice [5]; IV 10 mg/kg for 6 and 7 days, one-day post-treatment)	Effect on spermatogenesis 4-weeks post-treatment (reversibility) (spermatogenesis in mice [5]; IV, 4-weeks post-treatment)
CC1(C)CC=C(c2ccccc2)c2cc(/C=C/c3ccc(C(=O)O)cc3)ccc21 [compound 1]	inhibited spermatogenesis	without any observable side-effects	–	–	–	–	–	–	–	–	–	–
CC1(C)CC=C(c2cnc3ccccc3c2)c2cc(C(=O)Nc3ccc(C(=O)O)cc3)ccc21 [compound 3]	–	–	minimal activity	did not, by themselves, induce reporter expression	minimal activity	appeared normal	No significant differences	no effect on spermatogenesis	normal motility	–	–	–
Cc1ccc(C2=CCC(C)(C)c3ccc(C(=O)Nc4ccc(C(=O)O)cc4)cc32)cc1 [compound 2]	–	–	minimal activity	–	minimal activity	appeared normal	No significant differences	no effect on spermatogenesis	normal motility	did not, by themselves, induce reporter expression	Acute disruptive effects	No effect on spermatogenesis
